Key:
Conditions in all cases: stereoisomer not certain
UniProt Q8VGJ5 = target: T1, UniProt Q8VGJ5
T1 sequence (whole entry): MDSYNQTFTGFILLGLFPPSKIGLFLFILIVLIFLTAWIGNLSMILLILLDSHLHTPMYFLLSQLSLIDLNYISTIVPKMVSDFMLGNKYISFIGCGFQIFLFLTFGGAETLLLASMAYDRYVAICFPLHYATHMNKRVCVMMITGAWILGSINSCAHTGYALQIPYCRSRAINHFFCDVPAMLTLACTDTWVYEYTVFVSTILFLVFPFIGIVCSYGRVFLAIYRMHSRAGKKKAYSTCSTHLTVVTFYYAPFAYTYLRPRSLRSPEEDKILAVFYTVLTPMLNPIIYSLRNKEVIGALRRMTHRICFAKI
Summary of the method: (§1)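 Whether a receptor–molecule pair is responsive (active) rests on the original authors' judgment that its measured signal was statistically different from baseline. Pairs without that judgment are non-responsive (inactive). Sources used varied assay methods, commonly transient luciferase assays in mammalian cell lines.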

UniProt Q8VGL0 = target: T2, UniProt Q8VGL0
T2 sequence (whole entry): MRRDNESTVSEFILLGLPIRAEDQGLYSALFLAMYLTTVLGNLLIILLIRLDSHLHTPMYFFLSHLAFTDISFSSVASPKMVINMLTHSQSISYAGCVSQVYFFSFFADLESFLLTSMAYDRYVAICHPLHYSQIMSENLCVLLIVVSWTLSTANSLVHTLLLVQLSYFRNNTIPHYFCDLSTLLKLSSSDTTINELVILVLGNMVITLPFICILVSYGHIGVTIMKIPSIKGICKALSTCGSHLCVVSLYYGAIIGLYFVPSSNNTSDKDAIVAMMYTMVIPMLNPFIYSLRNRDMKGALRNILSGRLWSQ
Summary of the method: as §1

UniProt Q8VGL7 = target: T3, UniProt Q8VGL7
T3 sequence (whole entry): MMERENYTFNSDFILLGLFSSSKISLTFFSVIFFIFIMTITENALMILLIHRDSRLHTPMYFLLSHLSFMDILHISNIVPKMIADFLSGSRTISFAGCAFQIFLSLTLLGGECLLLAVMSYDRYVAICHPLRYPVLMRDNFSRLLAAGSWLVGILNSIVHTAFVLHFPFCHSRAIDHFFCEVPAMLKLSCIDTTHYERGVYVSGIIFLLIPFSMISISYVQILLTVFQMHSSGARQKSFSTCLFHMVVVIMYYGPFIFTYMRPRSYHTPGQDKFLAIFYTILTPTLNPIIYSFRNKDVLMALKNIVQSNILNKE
Summary of the method: as §1

UniProt Q8VGM2 = target: T4, UniProt Q8VGM2
T4 sequence (whole entry): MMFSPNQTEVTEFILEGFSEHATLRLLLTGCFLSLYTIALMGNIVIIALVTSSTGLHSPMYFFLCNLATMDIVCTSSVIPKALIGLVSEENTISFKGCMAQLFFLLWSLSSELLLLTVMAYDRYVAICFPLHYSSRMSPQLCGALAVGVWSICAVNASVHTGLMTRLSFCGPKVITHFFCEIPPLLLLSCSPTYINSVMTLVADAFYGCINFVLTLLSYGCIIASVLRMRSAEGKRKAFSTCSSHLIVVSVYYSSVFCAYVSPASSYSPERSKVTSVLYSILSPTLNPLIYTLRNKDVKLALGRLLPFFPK
Summary of the method: as §1

UniProt Q8VGP6 = target: T5, UniProt Q8VGP6
T5 sequence (whole entry): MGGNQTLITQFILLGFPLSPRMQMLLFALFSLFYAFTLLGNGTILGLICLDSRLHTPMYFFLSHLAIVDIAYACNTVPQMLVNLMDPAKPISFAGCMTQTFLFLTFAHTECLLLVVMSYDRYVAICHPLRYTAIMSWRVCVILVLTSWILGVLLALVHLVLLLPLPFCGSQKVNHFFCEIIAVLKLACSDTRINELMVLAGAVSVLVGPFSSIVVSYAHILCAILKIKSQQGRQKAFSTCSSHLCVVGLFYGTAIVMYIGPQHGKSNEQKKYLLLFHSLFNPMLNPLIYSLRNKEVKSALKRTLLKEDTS
Summary of the method: as §1

UniProt Q8VGQ3 = target: T6, UniProt Q8VGQ3
T6 sequence (whole entry): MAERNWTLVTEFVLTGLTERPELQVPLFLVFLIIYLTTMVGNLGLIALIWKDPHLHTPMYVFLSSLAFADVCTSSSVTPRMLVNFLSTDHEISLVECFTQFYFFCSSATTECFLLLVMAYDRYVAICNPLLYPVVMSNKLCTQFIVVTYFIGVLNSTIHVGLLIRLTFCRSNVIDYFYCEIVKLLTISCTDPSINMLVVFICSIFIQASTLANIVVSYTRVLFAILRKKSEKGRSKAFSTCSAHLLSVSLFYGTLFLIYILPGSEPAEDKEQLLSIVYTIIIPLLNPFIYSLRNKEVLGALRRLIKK
Summary of the method: as §1

UniProt Q8VGT4 = target: T7, UniProt Q8VGT4
T7 sequence (whole entry): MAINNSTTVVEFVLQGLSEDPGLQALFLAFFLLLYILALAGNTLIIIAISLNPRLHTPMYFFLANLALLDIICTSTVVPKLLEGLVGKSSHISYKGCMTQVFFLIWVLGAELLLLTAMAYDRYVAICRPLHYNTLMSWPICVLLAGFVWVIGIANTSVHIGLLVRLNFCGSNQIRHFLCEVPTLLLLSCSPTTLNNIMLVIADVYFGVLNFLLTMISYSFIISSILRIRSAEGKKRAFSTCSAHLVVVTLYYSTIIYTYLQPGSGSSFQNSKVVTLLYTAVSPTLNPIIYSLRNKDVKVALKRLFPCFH
Summary of the method: as §1

UniProt Q8VGU3 = target: T8, UniProt Q8VGU3
T8 sequence (whole entry): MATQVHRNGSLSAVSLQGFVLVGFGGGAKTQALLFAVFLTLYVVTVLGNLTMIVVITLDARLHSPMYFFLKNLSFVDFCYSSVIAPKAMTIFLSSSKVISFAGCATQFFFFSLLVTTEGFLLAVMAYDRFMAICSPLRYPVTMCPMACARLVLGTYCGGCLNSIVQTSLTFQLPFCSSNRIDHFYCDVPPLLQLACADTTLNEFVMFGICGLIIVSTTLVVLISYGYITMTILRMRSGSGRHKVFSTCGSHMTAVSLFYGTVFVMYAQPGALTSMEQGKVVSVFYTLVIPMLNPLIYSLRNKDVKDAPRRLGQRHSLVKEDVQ
Summary of the method: as §1

UniProt Q8VGV1 = target: T9, UniProt Q8VGV1
T9 sequence (whole entry): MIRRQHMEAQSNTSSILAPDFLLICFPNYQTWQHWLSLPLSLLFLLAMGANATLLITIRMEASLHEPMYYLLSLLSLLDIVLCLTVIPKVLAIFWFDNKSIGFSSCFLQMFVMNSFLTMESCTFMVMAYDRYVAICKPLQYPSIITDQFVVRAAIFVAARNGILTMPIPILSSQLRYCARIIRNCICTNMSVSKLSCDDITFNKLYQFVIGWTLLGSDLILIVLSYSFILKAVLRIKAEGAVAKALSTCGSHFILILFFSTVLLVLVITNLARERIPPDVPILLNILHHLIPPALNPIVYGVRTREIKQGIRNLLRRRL
Summary of the method: as §1

Measured: odorant receptor agonist call;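 also: active if original authors judged signal statistically different from baseline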

C=CCOC(=O)Cc1ccccc1
inactive: UniProt Q8VGL0 | UniProt Q8VGL7 | UniProt Q8VGM2 | UniProt Q8VGQ3 | UniProt Q8VGT4 | UniProt Q8VGU3 | UniProt Q8VGV1
active: UniProt Q8VGJ5 | UniProt Q8VGP6
